Cl transport mod – KCC2 cotransporter modulators, thallium flux, primary screen, cell-based, HEK293 KCC2, FluoZin-2 fluorescence, MLSMR. Solute carrier family 12 member 5 (Homo sapiens), Q9H2X9. KCC2 cells, thallium flux FluoZin-2 fluorescence. B-score of Tl+ flux slope (higher = more flux/activation; lower = inhibition) at 10 µM. hit rate 2.2% among 190,000. AID 1456, 2008;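 active means thallium flux slope and its plate-corrected score both differing from the plate sample mean at a set confidence after two filtering rounds, in either direction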;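 further: slope of fluorescence scaled to starting intensity during 10 to 20 s after thallium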
NCF1 inh – p47phox/p22phox peptide binding inhibitors, primary screen, biochemical, uHTS, NADPH oxidase regulatory subunit; hit rate 0.53% among 220,000; Neutrophil cytosol factor 1 (Homo sapiens), P14598; inhibition, % at 24.7 µM; fluorescence polarization, 2 h;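 active means inhibition above about 30%, limit read from the data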
ROMK primary – ROMK potassium channel modulators, primary screen, cell-based, thallium flux, MLSMR library; Tet-inducible ROMK, thallium flux fluorescence; actives lie on both sides; B-score at 10 µM; hit rate 2% among 130,000; AID 1918, 2009;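 active means signal ratio slope over the read window, or its plate-corrected B-score, at least 3 SD from the plate mean, either direction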;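 further: B-score of the F/F0 ratio slope over 7 to 12 s after thallium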
14-3-3 Bad PPI – inhibitors of 14-3-3 zeta/Bad binding, primary screen, biochemical, TR-FRET, bovine 14-3-3 zeta; 14-3-3 protein zeta/delta (Bos taurus), P63103; TR-FRET 14-3-3zeta/Dy647-pBad peptide displacement, 1 h; inhibition, % at 21.7 µM; hit rate 0.71% among 220,000;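 active means inhibition above about 70%, limit read from the data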
Target sequence (P63103 whole entry, looked up): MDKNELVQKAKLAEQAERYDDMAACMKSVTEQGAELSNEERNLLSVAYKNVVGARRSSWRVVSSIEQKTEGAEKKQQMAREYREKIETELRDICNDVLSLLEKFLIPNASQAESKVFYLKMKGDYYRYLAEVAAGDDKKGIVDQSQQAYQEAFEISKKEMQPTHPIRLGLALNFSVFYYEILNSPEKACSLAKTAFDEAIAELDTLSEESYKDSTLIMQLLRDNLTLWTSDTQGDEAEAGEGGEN
WT yeast gro inh – growth inhibition of WT strain, primary screen, mitochondrial fusion inhibitor project, WT and mutant strains, chemical genetic | mitochondrial fusion phenotypic screen | inhibition, % at 10 µM | hit rate 2.1% among 190,000; in the data active means inhibition above about 58%; tested in S. cerevisiae
RBBP9 inh – human RBBP9 inhibitors, primary screen, biochemical, fluorescence polarization, FP-Rh probe, HTS; recombinant RBBP9; inhibition, % at 7.94 µM; hit rate 0.2% among 220,000;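 active means inhibition above the campaign mean of all tested compounds plus 3 SD, cut at about 14% in these data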
Target sequence (O75884 whole entry, looked up): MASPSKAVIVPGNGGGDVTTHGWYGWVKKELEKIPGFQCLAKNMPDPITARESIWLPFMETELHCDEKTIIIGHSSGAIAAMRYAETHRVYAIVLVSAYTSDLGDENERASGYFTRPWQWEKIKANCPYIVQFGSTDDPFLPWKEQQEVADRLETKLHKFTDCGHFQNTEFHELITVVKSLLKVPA
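system = RBBP9 protein | input = RBBP9 at 2.5 µM in dispensed solution, before mixing | measured by = fluorescence polarization (mP), excitation 525 nm, emission 598 nm | incubation = enzyme-compound preincubation 30 min, then probe labeling 45 min, 25 °C | buffer or medium = Tris-NaCl-Pluronic buffer, pH 8.0 | compound = single dose 7.94 µM | also added = FP-Rh probe, 375 nM dispensing solution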
KCC2 sec1 – KCC2 modulators in sodium-free buffer, confirmation, cell-based, HEK293 KCC2, thallium flux, secondary assay; shares compounds with Cl transport mod; FluoZin2 fluorescence; stronger effect = higher value; normalised thallium flux (F/F0 slope) at 10 µM; hit rate 15% among 3,700; AID 1713, 2009;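 active means thallium flux slope above the same plate's solvent-only control mean plus 3 SD; inconclusive means the two replicate wells disagree; inactive means no significant difference from solvent-only control wells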
KCC2 bumet counter – thallium flux persisting under bumetanide in KCC2 cells, confirmation, counter-screen for KCC2 modulator project, cell-based, HEK293 KCC2, FluoZin2, secondary assay 3; HEK293-KCC2 + bumetanide/ouabain; stronger effect = higher value; hit rate 49% among 3,700; shares compounds with Cl transport mod; AID 1714, 2009; normalized thallium flux at 10 µM;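 active means thallium entry rate above the same plate's blocked-transporter control wells by more than 3 SD; inconclusive means the two repeat wells disagree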;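 further: raw slope of fluorescence over initial fluorescence between 10 and 20 s after thallium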
KCC2 secondary2 – KCC2 modulators without ouabain present, confirmation, cell-based, HEK293 KCC2, thallium flux, FluoZin2, secondary assay 2. shares compounds with Cl transport mod. thallium flux FluoZin2 fluorescence; actives lie on both sides; F/F0 rise rate, 10–20 s post-thallium. normalized thallium flux at 10 µM. hit rate 23% among 3,700. AID 1715, 2009;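 active means thallium flux slope more than 3 SD above or below the plate's solvent-only control mean, mostly below; inconclusive means the two repeat wells disagreed; inactive means no significant shift from solvent-only controls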
HEK counter1 – thallium flux modulation in parental HEK cells, confirmation, counter-screen for KCC2 modulator project, cell-based, counterscreen 1 | shares compounds with Cl transport mod | HEK293 parental cells, thallium flux FluoZin2, ouabain; baseline-ratio fluorescence slope, 10–20 s after thallium | thallium flux rate (normalised fluorescence) at 10 µM | hit rate 46% among 3,700 | AID 1716, 2009;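 active means thallium flux rate significantly above the same plate's solvent-only control wells, beyond their mean plus 3 SD; inconclusive means the two replicate wells gave conflicting results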
KCC2 retest ouab – KCC2 inhibitors and activators, ouabain retest, confirmation, HEK-KCC2 cells; shares compounds with Cl transport mod; HEK293-KCC2, thallium flux FluoZin2 fluorescence; bidirectional: low = inhibitor, high = activator; raw Tl+ flux slope (below DMSO = inhibition, above = activation) at 10 µM; hit rate 48% among 3,700;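 active means thallium flux slope beyond 3 SD from same-plate DMSO control mean in most replicates, usually higher, sometimes lower; inconclusive means repeat tests gave conflicting results; inactive means no significant difference from controls in most replicates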;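 further: slope of initial-normalized fluorescence between seconds 10 and 20 after thallium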
HEK293 Tl flux2 – native HEK Tl+ uptake effects, second counter-screen – HEK cells, counterscreen 2, counter-screen for KCC2 modulator project, confirmation | shares compounds with Cl transport mod | HEK293 parental, thallium flux FluoZin-2 fluorescence slope | thallium flux slope at 10 µM | hit rate 33% among 3,700 | AID 1718, 2009;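 active means thallium flux slope above the same plate's solvent-control mean plus 3 SD in both duplicate wells; inconclusive means duplicate wells that disagreed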;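 further: run without ouabain in cells lacking the KCC2 cotransporter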
Each line names hits and unclear results; the compound was inactive in the other large screens (follow-up assays come after a bar, where shown). Shown are actives, neighbours in structure and some others; about 5.8% of the full set was active somewhere.

O=C(Nc1nnc(C2=COCCO2)o1)c1ccc(Cl)cc1	Cl transport mod 8.5, WT yeast gro inh 60 (no result: ROMK primary) | KCC2 sec1 inconclusive | KCC2 bumet counter 0.026 | KCC2 secondary2 inactive | HEK counter1 0.021 | KCC2 retest ouab 0.032 | HEK293 Tl flux2 inconclusive
N#Cc1cc(C(=O)c2cc(Cl)ccc2O)cn(-c2ccccc2)c1=O	Cl transport mod -5 | KCC2 sec1 inactive | KCC2 bumet counter inactive | KCC2 secondary2 inactive | HEK counter1 inactive | KCC2 retest ouab inactive | HEK293 Tl flux2 inactive
Cc1cccc(C(=O)NNC(=O)Nc2ccccc2)c1	none
FC(F)(F)c1cccc(Cn2c3[n+](c4ccc(C(F)(F)F)cc42)CCCCC3)c1	none
COc1cccc(S(=O)(=O)NCc2ccc(C(=O)Nc3ccc(Cl)c(Cl)c3)cc2)c1	none
CC(C)C(c1nnnn1C1CCCC1)N(C)C1CCCCC1 (stereo unspecified)	none (no result: Cl transport mod, ROMK primary)
CC1Cc2ccccc2N1C(=O)CSc1nnnn1Cc1ccccc1 (stereo unspecified)	Cl transport mod -3.6 | KCC2 sec1 inactive | KCC2 bumet counter inactive | KCC2 secondary2 0.023 | HEK counter1 inactive | KCC2 retest ouab 0.015 | HEK293 Tl flux2 inactive

High-throughput results from PubChem BioAssay.
